Test results: ChEMBL document CHEMBL4387752, “Identification of substituted benzothiazole sulfones as potent and selective inhibitors of endothelial lipase” (Bioorg Med Chem Lett, 2019)

How the values were obtained:
Endothelial lipase [1] = target: T1, Endothelial lipase (Homo sapiens, UniProt Q9Y5X9); assay: Inhibition of human endothelial lipase derived from human HT1080 cell conditioned media using PED-A1 as substrate incubated for 20 mins and measured every 20 secs for 10 mins by FRET assay
T1 sequence (Q9Y5X9 whole entry): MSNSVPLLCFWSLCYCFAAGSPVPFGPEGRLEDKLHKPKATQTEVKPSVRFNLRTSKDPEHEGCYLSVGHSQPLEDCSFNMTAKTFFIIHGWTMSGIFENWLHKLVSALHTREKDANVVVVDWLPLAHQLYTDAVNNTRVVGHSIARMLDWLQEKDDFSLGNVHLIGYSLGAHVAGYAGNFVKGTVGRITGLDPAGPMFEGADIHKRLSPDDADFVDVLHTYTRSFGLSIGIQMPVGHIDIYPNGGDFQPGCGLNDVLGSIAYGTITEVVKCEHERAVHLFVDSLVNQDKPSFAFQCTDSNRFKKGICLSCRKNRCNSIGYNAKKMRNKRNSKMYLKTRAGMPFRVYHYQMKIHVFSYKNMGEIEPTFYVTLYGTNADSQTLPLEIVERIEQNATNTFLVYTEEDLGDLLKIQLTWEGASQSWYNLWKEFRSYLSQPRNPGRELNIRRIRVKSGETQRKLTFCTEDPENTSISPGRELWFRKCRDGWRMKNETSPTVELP
Procedure, shortened: (§1)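 IC50s were calculated from mean inhibition values of duplicate determinations.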

[2] = Plasma concentration in Balb/c mouse at 10 mg/kg, po measured after 24 hrs; format: ADME, organism-based
Procedure, shortened: (§2)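 Oral PK in fasted male balb/c mice. Dosing vehicle was ethanol/PEG 400/water (10:60:30).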

[3] = Metabolic stability in Balb/c mouse liver microsomes assessed as parent compound remaining at 0.5 uM measured after 10 mins; format: ADME, Microsome; conditions: read-out: Stability
Procedure, shortened: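 Test compound at 0.5 μM was incubated for 10 min with mouse liver microsomes. The read-out is the percentage of parent remaining.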

[4] = Tmax in Balb/c mouse at 10 mg/kg, po; format: ADME, organism-based; conditions: in vivo; procedure, shortened: as §2
Endothelial lipase [5] = target: T2, Endothelial lipase (Mus musculus, UniProt Q9WVG5); assay: Inhibition of mouse endothelial lipase expressed in HEK293F cells using D31-POPC-HDL as substrate incubated for 2 hrs in presence of mouse plasma by LC/MS analysis
T2 sequence (Q9WVG5 whole entry): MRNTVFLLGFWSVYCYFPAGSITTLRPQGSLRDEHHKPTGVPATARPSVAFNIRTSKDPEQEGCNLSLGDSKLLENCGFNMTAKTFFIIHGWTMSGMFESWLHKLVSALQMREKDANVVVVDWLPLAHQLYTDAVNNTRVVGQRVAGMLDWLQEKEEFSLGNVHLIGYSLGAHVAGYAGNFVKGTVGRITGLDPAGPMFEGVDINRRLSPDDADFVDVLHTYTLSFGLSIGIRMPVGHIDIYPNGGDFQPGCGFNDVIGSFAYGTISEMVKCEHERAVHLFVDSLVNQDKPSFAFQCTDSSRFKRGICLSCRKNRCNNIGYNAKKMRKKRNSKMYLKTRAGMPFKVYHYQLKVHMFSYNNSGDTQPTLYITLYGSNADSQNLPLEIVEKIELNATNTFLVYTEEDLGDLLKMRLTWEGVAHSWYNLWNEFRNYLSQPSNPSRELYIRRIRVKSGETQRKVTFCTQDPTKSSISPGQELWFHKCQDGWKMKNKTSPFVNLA
Procedure, shortened: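 IC50 values were derived from the means of duplicate inhibition measurements.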

[6] = Cmax in Balb/c mouse at 10 mg/kg, po; format: ADME, organism-based; parameters: dose 10 mg/kg, route oral; conditions: in vivo; procedure, shortened: as §2
[7] = Plasma concentration in Balb/c mouse at 10 mg/kg, po measured after 7 hrs; format: ADME, organism-based; procedure, shortened: as §2
[8] = Total AUC in Balb/c mouse at 10 mg/kg, po measured after 24 hrs; format: ADME, organism-based; parameters: dose 10 mg/kg, time AUCmax, route oral; conditions: in vivo; procedure, shortened: as §2
[9] = target: T3, Hepatic triacylglycerol lipase (Homo sapiens, UniProt P11150); assay: Inhibition of human hepatic lipase expressed in African green monkey COS7 cells using PED-A1 as substrate incubated for 20 mins and measured every 20 secs for 10 mins by FRET assay; format: cell-based; procedure, shortened: as §1
T3 sequence (P11150 whole entry): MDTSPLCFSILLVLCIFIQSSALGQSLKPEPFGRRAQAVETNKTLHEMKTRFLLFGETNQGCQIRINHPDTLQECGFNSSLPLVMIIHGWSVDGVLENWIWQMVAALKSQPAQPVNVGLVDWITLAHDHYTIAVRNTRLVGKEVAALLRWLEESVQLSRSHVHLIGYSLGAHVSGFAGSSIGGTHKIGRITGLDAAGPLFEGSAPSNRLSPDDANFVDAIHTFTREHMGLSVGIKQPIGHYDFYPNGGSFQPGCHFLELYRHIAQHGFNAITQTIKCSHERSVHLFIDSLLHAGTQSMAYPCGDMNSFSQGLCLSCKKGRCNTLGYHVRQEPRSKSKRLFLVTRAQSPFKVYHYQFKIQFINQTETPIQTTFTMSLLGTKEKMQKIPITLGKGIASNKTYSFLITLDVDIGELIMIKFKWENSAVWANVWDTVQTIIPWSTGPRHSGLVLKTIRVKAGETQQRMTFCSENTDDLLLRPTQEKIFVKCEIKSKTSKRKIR

IC50 (Endothelial lipase [1]) [nM] | concentration at 24 h [2] [nM] | remaining at 10 min, 0.5 µM [3] [%] | Tmax [4] [h] | IC50 (Endothelial lipase [5]) [nM] | Cmax [6] [nM] | concentration at 7 h [7] [nM] | AUC at 24 h [8] [µM·h] | IC50 [9] [nM] | SMILES
10 | 1 | 74 | 3 | 190 | 15 | 4 | 0.1 |  | CS(=O)(=O)C(C(=O)NCCS(N)(=O)=O)c1nc2ccc(-c3cnn(CCN4CCOCC4)c3)cc2s1 (configuration not stated)
450 |  |  |  |  |  |  |  | 81 | CS(=O)(=O)C(C(=O)NCCNS(N)(=O)=O)c1nc2ccc(-c3ccccc3)cc2s1 (configuration not stated)
7700 |  |  |  |  |  |  |  | 52 | CS(=O)(=O)C(C(=O)NCCCS(N)(=O)=O)c1nc2ccc(-c3ccccc3)cc2s1 (configuration not stated)
